Assay results: the RNAGym collection of RNA variant scans (doi:10.1038/s41586-018-0170-7)

B1: tRNA (parent)
chain: GUUCCGUUGGCGUAAUGGUAACGCGUCUCCCUCCUAAGGAGAAGACUGCGGGUUCGAGUCCCGUACGGAACG

Variants of: B1
Experiment: yeast fitness, log relative to wild type (ln ratio); higher = fitter; tRNA-Arg(CCU), competitive growth, 37 C, 1 M NaCl
Summary of the method: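 BY4742 cells without the chromosomal tRNA-Arg(CCU) gene carried a combinatorial variant library on a HIS3 centromeric plasmid, from two independent transformations. After 4 generations in SC-HIS at 30 °C, pools spent ~6.5 generations (~26.5 h) in SC-HIS 1M NaCl at 37 °C, giving three outputs per input, and 125 bp paired-end Illumina reads counted the variants. Fitness is the natural log of each genotype's generations over the wild type's, with generations taken as OD-scaled log2 output/input frequency weighted by inverse variance across replicates.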

Point of comparison: G1A G6U A43C C66U A70U C71U, “yeast fitness (ln)” value -0.38. Against it:
- G6A C27U A43C A69G A70U — higher, -0.345
- G1A U2G G6A C27U C46U C66U — higher, -0.258
- G6U C27U A43C C46U C66A A69G A70U — lower, -0.462
- G1A U2C G6A C66U C71U — higher, -0.083
- U2G A43C C46U C66U C71U — higher, -0.2
- G6U A70G C71U — higher, -0.153
- G1A U2G G6A C27U C46U A69G C71U — higher, -0.269
- G1A G6A C27U C46U A69G A70U C71U — higher, -0.36
- U2G G6A C27U C66A A69G A70G C71U — higher, -0.249
- U2C A43C C46U C66A A69G A70G C71U — higher, -0.097
- U2G C27U A43C C46U C66A A70U — higher, -0.0794
- G1A G6A C27U A43C C46U A70G C71U — higher, -0.315
- G6A A43C A69G A70U C71U — lower, -0.429
- U2G C46U — higher, -0.0208
- G6U C46U A69G A70G — higher, -0.158
- G1A G6U C46U A69G C71U — higher, -0.297
- U2C G6U C27U A43C C66U A69G A70U C71U — lower, -0.419
- U2C G6U C27U C46U C66U A69G A70G — higher, -0.3
- G1A U2C A43C C46U — higher, -0.00932
- G6U C46U C66A A70G — higher, -0.00887
- G1A G6U A43C C46U A70U C71U — higher, -0.297
- C66U A70U C71U — higher, -0.135
- C27U C46U C66U A69G A70U C71U — lower, -0.485
- G1A U2C C27U A43C C46U A70U — higher, -0.072
- U2C G6U A69G A70U C71U — higher, -0.231
- G6A A43C C46U C66A A70G — higher, -0.144
- U2G C66A A70G C71U — higher, -0.168
- U2C A43C C66U A69G A70U — higher, -0.263
- U2G G6A C27U C46U C66A A69G A70G — higher, -0.134
- G1A U2G G6A C27U A69G A70U — higher, -0.256
- G1A U2G G6A C71U — higher, -0.136
- G6A A43C C46U A70U C71U — higher, -0.151
- G1A G6A A43C C46U C66U A69G A70G — higher, -0.184
- G1A U2G G6A C27U C66U A69G A70U C71U — lower, -0.479
- U2C G6A C27U C46U C71U — higher, -0.119
- G1A U2G G6U A43C C46U C66A C71U — higher, -0.234
- U2G G6U C27U A43C C46U C66A A69G C71U — higher, -0.352
- U2C G6U A69G A70U — higher, -0.117
- U2C G6A A43C C66U A70G C71U — higher, -0.0302
- G1A U2C G6A A43C C66U A69G A70U — higher, -0.275
- G6A C27U C46U — higher, -0.149
- U2C G6U A43C C46U C66U C71U — higher, -0.242
- U2G A43C C66U A69G A70G — higher, -0.222
- G6U A43C C66A C71U — higher, -0.177
- G1A U2C G6A A43C C66U A69G A70G C71U — higher, -0.0387
- U2C C27U A43C C66U A69G A70G C71U — higher, -0.288
- G1A G6A C27U A43C C46U C66U A70U — higher, -0.318
- G1A U2C G6U C27U A43C C46U C66U A69G A70G — higher, -0.279
- G1A U2G A69G A70U C71U — higher, -0.0282
- G1A U2G G6A A69G A70U — higher, -0.153
- G1A U2C C27U C46U A70U C71U — higher, -0.155
- G1A U2C G6U A43C C46U C66A A69G A70G — higher, -0.25
- U2G C27U A43C C46U C66A A69G A70G — higher, -0.21
- G1A G6A A69G A70G C71U — higher, -0.178
- G1A G6A C27U A43C C46U A69G A70U C71U — lower, -0.399
- G1A U2G G6A C66U A69G A70G — higher, -0.282
- U2G G6U C46U C66U A69G A70G C71U — higher, -0.231
- G1A U2G G6A A43C C66U A69G A70U C71U — lower, -0.396
- G1A G6U A43C C46U C66U — higher, -0.286
- G1A U2C C46U C66U A69G A70U — higher, -0.152
- U2G G6U C27U A43C C66A A70U — higher, -0.0378
- G1A G6U C27U A43C C46U A70U C71U — higher, -0.318
- G1A U2C G6U A43C A69G A70U C71U — higher, -0.248
- U2G G6U C27U C46U A69G C71U — higher, -0.205
- G1A U2C C27U A43C C46U C66U A70G — higher, -0.0953
- G1A G6A C27U A43C C46U C66U A69G A70G C71U — higher, -0.324
- G1A C27U C46U C66A A70G C71U — higher, -0.187
- U2C G6A A43C C46U A69G A70U C71U — lower, -0.399
- G1A G6A A43C C46U C66U A70U — higher, -0.24
- G6A A43C C66U A69G A70G — higher, -0.35
- A43C C46U C71U — higher, -0.00724
- G1A G6U A43C C66A A70G C71U — lower, -0.517
- G1A U2C C46U A69G A70G C71U — higher, 0.00686
- U2C C27U C66U A70U — higher, -0.113
- U2C G6A C27U C66U A69G A70G C71U — higher, -0.0741
- G1A G6U C27U A43C C66U A69G A70G — lower, -0.51
- G1A G6U C27U A43C C66U A69G A70U — lower, -0.469
- G6U C27U A43C C66U A70G C71U — higher, -0.352
- G1A U2C G6A C66U A70G — higher, -0.00694
- U2C G6A A43C C46U C66U A69G A70U C71U — higher, -0.319
- G1A U2G C27U A43C C46U C66A A70G C71U — higher, -0.224
- G1A U2G G6U C66A A69G A70U C71U — higher, -0.335
